# Results collected from several papers.
# Each line is one published result; the experiments were not run side by side.
# LRRK2: Leucine-rich repeat serine/threonine-protein kinase 2 (LRRK2, Homo sapiens, UniProt Q5S007)
# LRRK2 G2019S: Leucine-rich repeat serine/threonine-protein kinase 2 (LRRK2, Homo sapiens, UniProt Q5S007, G2019S)
SMILES,target,assay,conditions,remaining binding
c1ccc(N2CCN(Cc3nc4ccccc4[nH]3)CC2)nc1,LRRK2,"binding, competition with immobilised ligand",1 µM,99%
COc1ccnn2ncc(-c3ccnc(N(C)C)n3)c12,LRRK2,binding,1 µM,56%
CS(=O)(=O)N1CCCC(NC(=O)[C@H](CCC2CCCCC2)NC(=O)c2ccc(CNC(=O)c3cnc4ccccn34)cc2)C1 (some centres unmarked),LRRK2 G2019S,"cell-free assay, competition with immobilised ligand",0.1 µM,100%
Nc1ncc2c(n1)-c1c([nH]c3ccc(C#CC4CC4)cc13)CCCC2,LRRK2 G2019S,"binding, competition with immobilised ligand",1 µM,83%
Cc1cnn2ncc(-c3ccnc(N(C)C)n3)c2c1,LRRK2 G2019S,binding,1 µM,100%
C=CC(=O)N1CCC(C(=O)NCC(=O)N2CCN(c3nc(-c4cnc(N)nc4C(F)F)nc(N4CCOCC4)n3)CC2)CC1,LRRK2,"binding, competition with immobilised ligand",1 µM,63%
FC(F)(F)Oc1cccc(-c2cnc3ccc(-c4ccncc4)nn23)c1,LRRK2,"cell-free assay, competition with immobilised ligand",5 µM,52%
N#Cc1ccc(Nc2ccc3[nH]c(=O)[nH]c3c2)c(Cl)c1,LRRK2 G2019S,"cell-free assay, competition with immobilised ligand",1 µM,93%
N[C@H]1CCN(c2nccc(-c3cnn4ncccc34)n2)C1,LRRK2 G2019S,binding,1 µM,89%
C[C@H](NC(=O)c1cnc2n1[C@](C)(Cc1ccc(C#N)cc1)C(=O)N2c1cc(Cl)c(F)c(Cl)c1)C(=O)NC1(c2ccccn2)CC1,LRRK2 G2019S,"cell-free assay, competition with immobilised ligand",1 µM,100%
CN(C)c1ncc(F)c(-c2cnn3ncccc23)n1,LRRK2,binding,1 µM,50%
Cc1cnc(Nc2ccc(C(=O)N3CCC(N4CCCC4)CC3)cc2)nc1-c1cc2ccccc2s1,LRRK2,"binding, competition with immobilised ligand",1 µM,8.3%
CNC(=O)[C@@H]1CC[C@@H](n2c(-c3ccc4cnccc4c3)nc3ccc(C(=O)NCc4cccc(C(N)=O)c4)cc32)C1,LRRK2 G2019S,"binding, competition with immobilised ligand",1 µM,100%
F[C@@H]1CCN(c2nccc(-c3cnn4ncccc34)n2)C1,LRRK2,binding,1 µM,100%
COc1cnc(Nc2cccc(S(N)(=O)=O)c2)nc1N1CCN(c2ccccc2)CC1,LRRK2,"binding, competition with immobilised ligand",1 µM,80%
CCS(=O)(=O)c1cc2cc(C[C@](O)(CC(C)(C)c3ccc(F)cc3C(N)=O)C(F)(F)F)[nH]c2cn1,LRRK2,"cell-free assay, competition with immobilised ligand",1 µM,100%
CN(C)c1nccc(-c2cnn3ncccc23)n1,LRRK2,binding,1 µM,90%
O=C(NCCCN1CCOCC1)c1ccc(Nc2ncc(Cl)c(-c3ccc(Cl)s3)n2)cc1,LRRK2,"binding, competition with immobilised ligand",1 µM,24%
CC(=O)c1c(NS(C)(=O)=O)c2cc(-c3ccc(Cl)cc3)c(-c3ccc(Cl)cc3Cl)nc2n(C)c1=O,LRRK2,"cell-free assay, competition with immobilised ligand",1 µM,65%
C[C@@H]1CCN(c2nccc(-c3cnn4ncccc34)n2)C1,LRRK2 G2019S,binding,1 µM,63%
O=C(NCC1CCOCC1)c1n[nH]cc1NC(=O)c1c(F)cccc1F,LRRK2 G2019S,"binding, competition with immobilised ligand",1 µM,89%
O=C(c1ccc(Nc2nccc(-c3cc4ccccc4s3)n2)cc1)N1CCC(N2CCCC2)CC1,LRRK2,"binding, competition with immobilised ligand",1 µM,40%
CCc1ccccc1C(=O)Nc1n[nH]c2c(C)c(F)c(C3C(C#N)=C(C)N(C)C(C)=C3C#N)cc12,LRRK2 G2019S,"cell-free assay, competition with immobilised ligand",1 µM,100%
